STAT3 inh – inhibitors of IL-6 induced STAT3 signaling. U3A cells, IL-6 STAT3-luciferase reporter, luminescence; host cell line lacks STAT1. inhibition, % at 5.5 µM. 190,000 compounds, 0.89% hits. AID 862;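 active = inhibition above the mean inhibition across all screened compounds plus 3 SD, cut at about 44% in these data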;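 note: 0% = DMSO only wells and 100% = 100 µM nifuroxazide control wells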
STAT1 act-1 – activators of IFN-gamma induced STAT1 signaling; NIH 3T3 STAT1-luciferase reporter, luminescence; 100% = IFN-gamma alone, no compound; 200,000 compounds, 2.6% hits; activation (% of control), % at 5.5 µM;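 active = activation above the screen-wide mean activation plus 3 SD, cut at about 130% in these data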;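 note: raw ratio to IFN-gamma control signal so 100% means no change and 0% no light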
STAT1 inh-1 – reduces IFN-gamma driven STAT1 reporter signal. NIH 3T3 STAT1-luciferase reporter, luminescence. inhibition, % at 5.5 µM. 200,000 compounds, 0.35% hits. AID 920;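 active = inhibition above a set limit, the mean inhibition across all tested compounds plus 3 SD, cut at about 34% in these data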;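 note: 0% = IFN-gamma with DMSO and 100% = IFN-gamma with 300 µM nifuroxazide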
APP 5'UTR act – activates APP 5'UTR luciferase reporter; SH-SY5Y APP 5'UTR luciferase reporter, luminescence; zero percent = DMSO vehicle wells; activation, % at 2 µM; 190,000 compounds, 1% hits;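 active = activation above a set limit, based on mean plus 3 SD of controls, cut at about 140% in these data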
NF-kB neuron act – NF-kB expression increase, human neuronal cells; NF-kB reporter expression; active compounds read high; fold change at 12.5 µM; 190,000 compounds, 1.6% hits; in the data active = fold change above about 3.3
STAT3 act-1 – increases IL-6 driven STAT3 reporter signal. U3A cells, IL-6 STAT3-luciferase reporter, luminescence; 100% = signal with IL-6 EC80 alone. 190,000 compounds, 0.91% hits. activation (% of control), % at 5.6 µM. AID 871;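 active = activation above the screen-wide mean of compound activation plus 3 SD, cut at about 130% in these data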;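 note: 0% = background luminescence of wells with medium and substrate only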
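System – human U3A cells carrying STAT3-luciferase construct · Probe or stimulus – Interleukin-6, 33 ng/mL · Schedule – compound 1 h, then IL-6 6 h at 37 °C · Signal – luminescence from STAT3-driven luciferase reporter · Evaluation – percent of IL-6-only median luminescence · Benchmarks – IL-6-only high control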
STAT3 act-2 – confirmation of STAT3 signaling activators; shares compounds with STAT3 act-1; U3A STAT3-luciferase reporter, IL-6 potentiation, luminescence; U3A cells lack STAT1; 100 means same as IL-6 alone; potentiation (% of control), % at 5.7 µM; 1,200 compounds, 64% hits;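 active = percent activation of the STAT3 luciferase reporter above a set limit taken from the earlier primary screen, cut at about 130% in these data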;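 note: 0% = background signal of medium plus substrate and 100% = median of IL-6 with DMSO wells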
NFkB act 2 – counter-screen for STAT3 activators: NF-kappaB activation. shares compounds with STAT3 act-1. human cells, NF-kappaB reporter activation. activation (% of control), % at 5.7 µM. 1,200 compounds, 11% hits; in the data active = activation above about 120%;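 note: reporter induced by TNF-alpha stimulation; 100% = median of stimulated DMSO wells and 0% = no signal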
STAT1 act-2 – counter-screen for STAT3 activators: STAT1 activation; shares compounds with STAT3 act-1; NIH 3T3 STAT1-luciferase reporter, IFN-gamma, luminescence; 1,200 compounds, 13% hits; activation (% of control), % at 5.7 µM;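 active = activation above the solvent-only control well mean plus 3 SD, set per screening run, cut at about 120% in these data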;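 note: 100% = IFN-gamma with DMSO median signal so 100% means no change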
STAT1 inh-2 – confirmation of STAT1 signaling inhibitors | shares compounds with STAT1 inh-1 | NIH 3T3 STAT1-luciferase reporter, IFN-gamma, luminescence | inhibition, % at 5.5 µM | 200 compounds, 55% hits | AID 1263;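 active = triplicate mean inhibition exceeding the hit cutoff computed for the primary STAT1 screen, cut at about 35% in these data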;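 note: 0% = DMSO with IFN-gamma and 100% = 300 µM nifuroxazide with IFN-gamma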
NFkB inh STAT1ct – inhibits NF-kappaB, counter-screen to STAT1 inhibitors; shares compounds with STAT1 inh-1; HEK293T NF-kB luciferase reporter, TNF-alpha induced, luminescence; inhibition, % at 5.7 µM; 200 compounds, 30% hits;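 active = inhibition above the mean of solvent-only control wells plus 3 SD of those wells, cut at about 15% in these data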;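 note: 0% = DMSO with TNF-alpha and 100% = MG-132 control with TNF-alpha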
STAT3 inh 2 – STAT3 inhibition in STAT1 inhibitor counter-screen; inhibition, % at 5.7 µM; AID 1310; U3A cells, IL-6 STAT3 luciferase reporter, luminescence; cells lacking STAT1; shares compounds with STAT1 inh-1; 200 compounds, 20% hits;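 active = inhibition above the mean of solvent-only control wells plus 3 SD, set per campaign, cut at about 25% in these data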;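 note: 0% = IL-6 plus DMSO and 100% = IL-6 plus nifuroxazide control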
Starred values were filed as active, the others as inactive; nt = no result shown. Rows were chosen to be rich in hits. Some 4.9% of all compounds tested hit in one or more screens of this group.

SMILES	STAT3 inh	STAT1 act-1	STAT1 inh-1	APP 5'UTR act	NF-kB neuron act	STAT3 act-1	STAT3 act-2	NFkB act 2	STAT1 act-2	others
CCN(CC)S(=O)(=O)c1ccc(N2CCOCC2)c(NC(=O)CCC2CCCCC2)c1	5	97	3	-2	1.1	97	nt	nt	nt
COc1ccc(S(=O)(=O)Nc2c(C(=O)O)[nH]c3ccccc23)cc1OC	-42	101	-1	-4	1.2	141*	165*	110	100
Cc1ccc(C(=O)c2oc3ccccc3c2N)cc1	-50	117	-27	48	2.5	143*	119	118	113
COc1ccc(CCNc2ncnc3cc(OC)c(OC)cc23)cc1OC	22	66	35*	-3	0.49	82	nt	nt	nt	STAT1 inh-2=36*;NFkB inh STAT1ct=8;STAT3 inh 2=25
CCOC(=O)NC(=O)COC(=O)CCCSc1nc2ccccc2s1	2	94	6	3	0.93	102	nt	nt	nt
O=C/C(=C\Nc1ccc(C(=O)N2CCOCC2)cc1)c1nc2ccccc2o1	-61	97	1	-13	1.3	161*	153*	101	105
COC(=O)C(Cc1ccccc1)NC(=O)c1cc(S(=O)(=O)N(C)C)ccc1Cl (stereo not drawn)	6	110	-13	69	0.81	98	nt	nt	nt
COc1ccc2[nH]c(-c3cccc(F)c3)cc(=O)c2c1	-60	128	-30	-93	5.5*	148*	119	130*	126*
Cc1cccc(C)c1C(=O)N[C@@H](Cc1ccccc1)C(=O)O	nt	106	-5	1	1.1	nt	nt	nt	nt
CC(C)(C)C1CCc2c(sc(NC(=O)c3cccs3)c2C(N)=O)C1 (stereo not drawn)	8	51	54*	-5	0.82	94	nt	nt	nt	STAT1 inh-2=-58;NFkB inh STAT1ct=-6;STAT3 inh 2=-21
COc1cccc(Nc2ncnc3ccccc23)c1	5	117	-19	56	2.8	100	nt	nt	nt
C=CCn1c(=O)c2ccccc2n2c(SCc3nc4ccccc4s3)nnc12	-47	111	-12	50	1.1	144*	142*	123*	135*
Cn1c(C(=O)c2ccccc2[N+](=O)[O-])nc2ccccc21	-49	106	-6	-6	0.99	145*	142*	96	94
COCCN(CCOC)c1ncnc2c1cnn2-c1ccc(Cl)cc1	19	127	-30	42	1.1	86	nt	nt	nt
O=C(Nc1ccccc1O)c1nc(Cl)ccc1Cl	-58	91	9	41	1	156*	171*	106	98
COc1cccc(CNc2ncnc3cc(Cl)ccc23)c1	13	61	41*	-9	0.89	90	nt	nt	nt	STAT1 inh-2=32;NFkB inh STAT1ct=7;STAT3 inh 2=3
CC(=O)N/C(=C\c1ccccc1)C(=O)OCC(=O)N(C)C1CCCCC1	-7	99	1	27	1.1	105	nt	nt	nt
COc1cc(OC)c(OC)cc1/C=C/c1cc(C(F)(F)F)[nH]c(=O)n1	11	92	8	-5	1	94	nt	nt	nt
Cc1cc(C)c(C)c(S(=O)(=O)Nc2ccccc2C(=O)NCCCN2CCOCC2)c1C	-6	93	7	-13	1.1	106	nt	nt	nt
CCOC(=O)c1nc2ccccc2s1	-50	120	-22	17	2.3	146*	147*	116	134*
CCn1c(NC(=O)c2cccs2)nc2ccccc21	-45	106	-6	8	2.1	146*	131	106	107
Cn1cnc2cc(NCc3cccs3)ccc21	4	112	-14	13	1.9	100	nt	nt	nt
O=c1c2ccccc2oc2nc(-c3ccco3)n(-c3ccccc3)c(=O)c12	-45	110	-11	93	0.85	136*	135*	109	109
CCOc1ccc(N2C(=O)C3Sc4[nH]c(=O)sc4C(/C=C/c4ccccc4)C3C2=O)cc1 (stereo not drawn)	-51	108	-9	15	1.1	141*	128	112	115
Cn1c(C(=O)N2CCN(c3ccc([N+](=O)[O-])cc3)CC2)cc2c(=O)[nH]c3ccccc3c21	19	52	51*	-2	1.1	87	nt	nt	nt	STAT1 inh-2=34*;NFkB inh STAT1ct=5;STAT3 inh 2=8
SMILES	STAT3 inh	STAT1 act-1	STAT1 inh-1	APP 5'UTR act	NF-kB neuron act	STAT3 act-1	STAT3 act-2	NFkB act 2	STAT1 act-2	others
O=C(N/N=C\c1cccs1)c1ccccc1-n1cccc1	-44	97	2	8	0.92	138*	148*	105	96
C[C@@H]1CN(Cc2nc(-c3cccs3)no2)C[C@H](C)O1	2	105	-8	-6	1.6	102	nt	nt	nt
COc1ccc(Cc2nnc(Nc3ccc4c(c3)OCCO4)[nH]c2=O)cc1	5	94	6	6	1.3	99	nt	nt	nt
CCOC(=O)c1c(C)sc2c1N(C(=O)CCl)c1cc(Cl)ccc1S2	23	67	36*	2	0.19	83	nt	nt	nt	STAT1 inh-2=40*;NFkB inh STAT1ct=30*;STAT3 inh 2=15
Oc1ccccc1-c1nc(N2CCCC2)c2ccccc2n1	6	99	1	1	0.94	93	nt	nt	nt
Cc1csc(NC(=O)c2ccc(C)o2)n1	-4	115	-17	69	2.1	105	nt	nt	nt
O=C(CCCN1C(=O)CCC1=O)Nc1ccc2c(c1)OCO2	10	99	1	15	1.3	95	nt	nt	nt
Cn1cc([N+](=O)[O-])c(C(=O)Nc2ccc3nc(-c4ccccc4)[nH]c3c2)n1	23	103	-4	57	1.4	79	nt	nt	nt
c1ccc2c(CNc3ccc(CNc4ncn[nH]4)cc3)cccc2c1	15	90	7	14	0.83	91	nt	nt	nt

Compound activity (PubChem BioAssay)
